PMI act hi M6P – increases human PMI activity with near-saturating mannose 6-phosphate. activation factor at 20 µM. coupled PMI enzyme assay, resazurin fluorescence, 20 min; stronger effect = higher value; 1 = untreated enzyme, 0 = substrate-free blank. P34949. AID 1216. 0.34% of 190,000 active;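 active = activation factor of 2 or more at 20 µM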
Target sequence (P34949 whole entry, looked up): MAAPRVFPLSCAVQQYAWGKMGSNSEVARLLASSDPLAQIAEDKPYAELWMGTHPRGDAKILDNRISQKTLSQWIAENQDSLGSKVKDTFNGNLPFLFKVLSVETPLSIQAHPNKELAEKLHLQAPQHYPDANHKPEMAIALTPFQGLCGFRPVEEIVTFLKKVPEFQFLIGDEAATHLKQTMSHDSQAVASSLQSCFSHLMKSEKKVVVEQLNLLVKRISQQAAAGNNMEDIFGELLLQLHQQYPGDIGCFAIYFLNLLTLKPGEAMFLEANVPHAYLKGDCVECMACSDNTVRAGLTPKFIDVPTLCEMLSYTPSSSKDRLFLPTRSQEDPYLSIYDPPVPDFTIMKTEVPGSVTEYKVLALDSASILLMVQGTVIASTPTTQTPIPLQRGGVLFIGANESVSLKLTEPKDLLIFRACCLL
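Test system: human phosphomannose isomerase with PGI, G6PDH, diaphorase coupling enzymes / Doses: 20 µM compound, 1% DMSO / Times: enzyme reaction with compound 20 min at room temperature / Measured by: Diaphorase-driven resazurin-to-resorufin fluorescence, excitation 544, emission 590 nm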
TNAP inh no acc – TNAP (human) inhibition, acceptor-free conditions. P05186. purified TNAP, CDP-star luminescence, 30 min. inhibition, % at 20 µM. 0.26% of 200,000 active. AID 1012;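 active = tissue-nonspecific alkaline phosphatase inhibition above about 50% at 20 µM in the single-dose screen, limit read from the data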;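 note: 0% = DMSO negative control and 100% = EDTA positive control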
PMI act – increases human mannose-6-phosphate isomerase activity; P34949; purified human PMI, coupled resazurin fluorescence, 20 min; stronger effect = higher value; 1 = vehicle control, 0 substrate-free wells; activation factor at 20 µM; 0.005% of 190,000 active; AID 1214;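 active = activation factor of 2 or more at 20 µM, relative to plate controls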
TNAP inh hi DEA – TNAP (human) inhibition, high acceptor; AID 1135; purified TNAP, CDP-star luminescence, 1 M DEA; inhibition, % at 20 µM; 0.03% of 200,000 active;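 active = over 50% inhibition of tissue-nonspecific alkaline phosphatase at 20 µM in the single-dose screen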;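 note: plate controls were DMSO wells for no effect and EDTA-quenched wells as full inhibition for full effect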
TNAP act hiacc – activators of human TNAP at high phosphate acceptor concentration | P05186 | purified TNAP, CDP-star luminescence, 1 M DEA, 30 min; stronger effect = higher value; 0 = EDTA background, 1 = DMSO-only activity | activation factor at 20 µM | 200,000 tested, under 10 active | AID 1136;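 active = activation factor at least 2 at 20 µM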
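Measured by: Luminescent substrate turnover signal | Test system: Human TNAP | Input: TNAP 1/800 final | Dosing: 20 µM single point | Schedule: 30 min, room temperature | Controls: EDTA wells as negative control, DMSO wells as positive control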
The depositor's hits bear a star. A selection: hits, their analogues and other compounds. The true share with any hit is near 0.64%.

SMILES	PMI act hi M6P	TNAP inh no acc	PMI act	TNAP inh hi DEA	TNAP act hiacc
CC(=O)/C(=N/Nc1cccc(C)c1)N1CCOCC1	2.2*	-8	1.7	-2	1
Cc1ncsc1CCOC(=O)c1ccc(Cl)cc1	0.9	-2	0.9	-1	1
CC/C(=N/Nc1cccc(C)c1)c1cnnc(SC)n1	2.3*	2	1.6	8	0.9
C/C(=N\NC(=O)c1cccc(N/N=C(\C)c2ccncc2)c1)c1ccncc1	2.5*	1	1.7	1	1
CCOC(=O)C(=O)NNc1ccccc1C	2.2*	-9	1.5	-2	1
CSc1nncc(/C(C)=N\Nc2ccccc2)n1	1.9	-3	1.4	3	1
COc1cccc(C2=NN(S(C)(=O)=O)C(c3cccs3)C2)c1 (configuration not stated)	1	-8	1	-6	1.1
C/C(=N\Nc1cccc(Cl)c1)c1ccc(-n2ccnc2)cc1	2.6*	-2	1.8	-4	1
O=C1N=c2ccccc2=C1c1sc(NS(=O)(=O)c2ccccc2)nc1O	1.1	13	1.1	2	1
CC(CCc1ccccc1)NC(=O)C(=O)NCCc1ccccc1 (configuration not stated)	1.1	-6	1.1	-2	1
C/C(=N\Nc1ccc(F)cc1F)c1cccs1	1.6	-20	1.5	-5	1
CSc1nc(-c2ccccc2)nn1S(=O)(=O)c1ccccc1	1.1	54*	1.1	-3	1
O=C(COC(=O)c1n[nH]c2ccccc12)NC(=O)NC1CCCCC1	1	7	1	-2	1
CC(=O)Oc1cccc(N2C(=O)c3ccc(C(=O)Nc4c[nH]c(=O)[nH]c4=O)cc3C2=O)c1	1	-12	1	-4	1
Oc1ccc(N=Nc2n[nH]c(-c3ccc(Cl)cc3)n2)cc1	0.9	69*	1	26	0.7
CCSc1nnc(-c2ccccc2SC)o1	2.1*	-2	1.8	1	1
CSc1n[nH]c(NC(C)=O)n1	1.1	50*	1.1	4	1
COc1ccccc1N/N=C/c1c(CO)cnc(C)c1O	2.1*	-18	1.6	0	1
O=C1CC(c2ccc(F)cc2)Sc2nc(C34CC5CC(CC(C5)C3)C4)nn21 (configuration not stated)	0.9	86*	0.8	-4	1
CS(=O)(=O)c1sc2nc(-c3cccs3)cc(-c3ccccc3)c2c1N	2.2*	-1	1.6	1	1
Cn1c(SCC(=O)N2CCCC2)nnc1-c1cnccn1	0.9	-4	0.8	-5	1
O=C(Nc1ccc(Cl)cc1)[C@@H]1[C@@H]2C(=O)N(c3ccc(Cl)cc3)C(=O)[C@@H]2[C@H]2C=CC=NN21	1.9	-4	1.6	-2	1
N#CCCCN1C(=O)C(=C(C#N)C#N)c2ccccc21	0.4	-5	0.9	-2	1
COc1cccc(CC2(CO)CCCN(Cc3cc4ccccc4[nH]3)C2)c1 (configuration not stated)	0.9	-4	0.9	-4	1
COC(=O)c1cc(-c2cccs2)[nH]n1	1	96*	1.1	0	1
SMILES	PMI act hi M6P	TNAP inh no acc	PMI act	TNAP inh hi DEA	TNAP act hiacc
Cc1ccc(NNS(=O)(=O)c2ccc(C)cc2)cc1	2*	3	1.1	-1	1
COc1ccc(C(=O)NNc2ccccc2)cc1OC	2.2*	-10	1.4	4	1
O=C(c1ccccc1)c1cn[nH]c1-c1ccccc1O	1	78*	1.1	1	1
CC(=O)CCc1c(C)c2cccc(C)c2[nH]c1=O	0.9	-14	0.9	-4	1
O=c1c2ccccc2c(C=NC2CCN(Cc3ccccc3)CC2)c(O)n1Cc1ccc2c(c1)OCO2	0.8	-8	1	-2	1
Fc1ccc(NCc2n[nH]c(=S)n2Cc2ccccc2)cc1	1	-38	1	-2	1
O=C(O)c1ccccc1NN=C1CCCCC1	2.5*	-4	1.7	-7	1.1
O=C(NNc1ccc(C2CCCCC2)cc1)C(O)(c1ccccc1)c1cccs1 (configuration not stated)	2.1*	-12	1.2	-5	1
CCC1Nc2ccccc2-c2nnc(SC)nc2O1 (configuration not stated)	1.1	3	1	-8	1.1
COc1ccc(CCNC(=O)c2ccc(Cl)c(S(=O)(=O)N(C)c3ccccc3)c2)cc1	1	2	0.8	3	1
Cc1c(C2Nc3ccccc3C(=O)N2O)cnn1C (configuration not stated)	1.7	0	1.5	1	1
O=C1CC(=C(c2ccccc2)c2ccccc2)C(=O)N1CCCN1CCN(c2cccc(Cl)c2)CC1	0.9	-10	0.9	-4	1
N#CCCN/N=C(/Cc1nc2ccccc2[nH]1)c1ccc(Cl)cc1	1	-6	0.9	0	1
CCCn1c(N)c(NCCN2CCOCC2)c(=O)[nH]c1=O	1	-8	1	-4	1
CN(C)/N=C/c1ccc(P(c2ccc(/C=N/N(C)C)o2)c2ccc(/C=N/N(C)C)o2)o1	1	4	1	3	1
Cc1ccc(NC(=O)CN(C)C(=O)CSc2nnc(C(F)(F)F)n2C)cc1	1	-2	1.2	-4	1
CC(C)Cc1nnc(NC(=O)CCC(=O)Nc2ccc(F)cc2)s1	1	51*	1	-1	1
CC1=C(C(=O)Nc2ccccc2)C2(CCCCC2)C(C(N)=O)C(=S)N1 (configuration not stated)	1.6	-16	1.4	-1	1
CN1CCc2c(n(CC(O)CN3CCN(CCO)CC3)c3ccccc23)C1=O (configuration not stated)	1	-13	1.3	-4	1
CCN(CC)CCC(C)OC(c1ccccc1)c1ccccc1 (configuration not stated)	1.1	-12	1.1	-4	1
CC1=NN(c2ccccc2)C(=O)/C1=C/C=C/c1ccc(N(C)C)cc1	0.8	50*	0.9	54*	0.5
COc1ccc(-c2nc(=S)c3c([nH]2)Oc2ccc(C)cc2C3)cc1O	2.1*	-9	1.8	-9	1.1
Cc1ccc(NC(=O)c2ccc(Nc3c([N+](=O)[O-])cc([N+](=O)[O-])cc3[N+](=O)[O-])cc2)cc1	1	-6	1.2	54*	0.5
S=c1[nH]nc(-c2ccco2)n1/N=C/c1ccc(Cl)c(Cl)c1	0.9	58*	0.9	5	1
CC(C)c1cc(C(=O)N/N=C/c2cccnc2)n[nH]1	0.9	63*	1	4	1

Screening data as filed in PubChem.
